Experimental data as given in ChEMBL document CHEMBL4145545, “Synthesis and structure-activity relationships of asymmetric dimeric β-carboline derivatives as potential antitumor agents” (Eur J Med Chem, 2018).
The source made the active and inactive calls. The calls are words filed in the database; no cut-off is given here.

Assays:
[1] = system: HepG2; test: Cytotoxicity against human HepG2 cells assessed as cell growth inhibition after 24 hrs by MTT assay; type: functional, cell-based; settings: HepG2, 24 h
Summary of the method: (§1)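 Cell lines grown to log phase in RPMI-1640 with 10% FBS, penicillin and streptomycin. About 10^5 cells/mL were plated and pre-incubated 24 h at 37 °C in 5% CO2. Compounds were given in DMSO, final ≤2% (v/v). MTT read-out was OD at 490 nm. Triplicate wells per concentration, each assay run ≥3 times. IC50 is 50% OD reduction versus untreated cells, calculated by the Logit method. Cisplatin was the reference.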

[2] = system: MCF7; test: Cytotoxicity against human MCF7 cells assessed as cell growth inhibition after 24 hrs by MTT assay; type: functional, cell-based; settings: MCF7, 24 h; summary of the method: as §1
[3] = Cytotoxicity against human BGC cells assessed as cell growth inhibition after 24 hrs by MTT assay; type: functional, cell-based; summary of the method: as §1
[4] = system: A-375; test: Cytotoxicity against human A375 cells assessed as cell growth inhibition after 24 hrs by MTT assay; type: functional, cell-based; settings: A-375, 24 h; summary of the method: as §1
[5] = system: HT-29; test: Cytotoxicity against human HT-29 cells assessed as cell growth inhibition after 24 hrs by MTT assay; type: functional, cell-based; settings: HT-29, 24 h; summary of the method: as §1
[6] = system: 769-P; test: Cytotoxicity against human 769-P cells assessed as cell growth inhibition after 24 hrs by MTT assay; type: functional, cell-based; summary of the method: as §1
[7] = system: SK-OV-3; test: Cytotoxicity against human SKOV3 cells assessed as cell growth inhibition after 24 hrs by MTT assay; type: functional, cell-based; settings: SK-OV-3, 24 h; summary of the method: as §1
[8] = system: ECa-109 cell line; test: Cytotoxicity against human ECA109 cells assessed as cell growth inhibition after 24 hrs by MTT assay; type: functional, cell-based; settings: ECa-109, 24 h; summary of the method: as §1
[9] = system: Lewis lung carcinoma cell line; test: Cytotoxicity against mouse LLC cells assessed as cell growth inhibition after 24 hrs by MTT assay; type: functional, cell-based; summary of the method: as §1
[10] = system: Chorioallantoic membrane; test: In vivo antiangiogenic activity in chicken embryo chorioallantoic membrane at 50 uM/disc after 48 hrs by microscopic method; type: functional, organism-based; settings: Gallus gallus
[11] = Acute toxicity in ip dosed Kunming mouse observed continuously for first 2 hrs, intermittently for next 24 hrs and occasionally thereafter for 14 days; type: organism-based; settings: in vivo
Summary of the method: (§2)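 SPF KM mice, 6-8 weeks, 19-22 g, fasted overnight with water available. Single i.p. dose, 5.0 to 500 mg kg-1 in 0.5% CMC-Na, 10 mice per group (5 male, 5 female). Observed for behaviour, neurotoxic signs and deaths, then killed on day 14 and heart, liver and kidneys inspected macroscopically. LD50 derived graphically.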

[12] = system: Mus musculus; test: Neurotoxicity in Kunming mouse assessed as tremble at 5 to 500 mg/kg, ip observed continuously for first 2 hrs, intermittently for next 24 hrs and occasionally thereafter for 14 days; type: toxicity, organism-based; settings: in vivo; summary of the method: as §2
[13] = system: Mus musculus; test: Neurotoxicity in Kunming mouse assessed as twitch at 5 to 500 mg/kg, ip observed continuously for first 2 hrs, intermittently for next 24 hrs and occasionally thereafter for 14 days; type: toxicity, organism-based; settings: in vivo; summary of the method: as §2
[14] = system: Mus musculus; test: Neurotoxicity in Kunming mouse assessed as jumping behavior at 5 to 500 mg/kg, ip observed continuously for first 2 hrs, intermittently for next 24 hrs and occasionally thereafter for 14 days; type: toxicity, organism-based; settings: in vivo; summary of the method: as §2
[15] = system: Mus musculus; test: Neurotoxicity in Kunming mouse assessed as supination at 5 to 500 mg/kg, ip observed continuously for first 2 hrs, intermittently for next 24 hrs and occasionally thereafter for 14 days; type: toxicity, organism-based; settings: in vivo; summary of the method: as §2
[16] = system: Mus musculus; test: Acute toxicity in ip dosed Kunming mouse assessed as death at higher dose up to 4 to 8 hrs; type: organism-based; settings: in vivo; summary of the method: as §2
[17] = system: Mus musculus; test: Cardiotoxicity in Kunming mouse at 5 to 500 mg/kg, ip after 14 days by macroscopic method; type: toxicity, organism-based; settings: in vivo, 336 h
[18] = system: Mus musculus; test: Nephrotoxicity in Kunming mouse at 5 to 500 mg/kg, ip after 14 days by macroscopic method; type: toxicity, organism-based; settings: in vivo, 336 h
[19] = system: Mus musculus; test: Hepatotoxicity in Kunming mouse at 5 to 500 mg/kg, ip after 14 days by macroscopic method; type: toxicity, organism-based; settings: in vivo, 336 h
[20] = system: Sarcoma-180; test: Antitumor activity against mouse Sarcoma 180 cells implanted in mouse assessed as tumor growth inhibition at 30 mg/kg, ip administered once per day for 7 consecutive days starting from 24 hrs post tumor inoculation and measured on day 21 post tumor inoculation relative to control; type: functional; settings: Sarcoma-180, ip, read-out: TGI
Summary of the method: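 Tumour cells passaged in mice for 7 days, then 2 × 10^6 viable cells given s.c. into the armpit of female mice, 10 per group. […] CTX at 30 mg kg-1 as reference, vehicle as negative control. Body weight recorded every 3 days. Tumours excised and weighed on day 21. Inhibition = (C − T)/C × 100, using mean tumour weights.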

Cc1nccc2c3ccccc3n(CCCCCCOc3ccc4c5ccnc(C)c5n(CCCc5ccccc5)c4c3)c12
IC50 [1]: 14.1 µM | IC50 [2]: 11.7 µM | IC50 [3]: 12.5 µM | IC50 [4]: 15.8 µM | IC50 [5]: 28.1 µM | IC50 [6]: 16.1 µM | IC50 [7]: 19.4 µM | IC50 [8]: 15.1 µM | IC50 [9]: 14.1 µM

Cc1nccc2c3ccc(OCCCCn4c5ccccc5c5ccnc(-c6ccccc6Cl)c54)cc3n(CCCc3ccccc3)c12
IC50 [1]: 14.4 µM | IC50 [2]: 5.9 µM | IC50 [3]: 12.4 µM | IC50 [4]: 3.9 µM | IC50 [5]: 20.2 µM | IC50 [6]: 21.9 µM | IC50 [7]: 22.9 µM | IC50 [8]: 18.4 µM | IC50 [9]: 10.1 µM

CCn1c2cc(OCCCCCCn3c4ccccc4c4ccncc43)ccc2c2ccnc(C)c21
IC50 [1]: > 100 µM | IC50 [2]: 19 µM | IC50 [3]: 40.7 µM | IC50 [4]: 34.7 µM | IC50 [5]: 60.3 µM | IC50 [6]: > 100 µM | IC50 [7]: > 100 µM | IC50 [8]: 17.4 µM | IC50 [9]: 21.8 µM

COc1ccc(-c2nccc3c4ccccc4n(CCCCOc4ccc5c6ccnc(C)c6n(CCCc6ccccc6)c5c4)c23)cc1OC
IC50 [1]: 2.4 µM | IC50 [2]: 7.2 µM | IC50 [3]: 9.7 µM | IC50 [4]: 6.7 µM | IC50 [5]: 22.7 µM | IC50 [6]: 8.2 µM | IC50 [7]: 8.8 µM | IC50 [8]: 9.3 µM | IC50 [9]: 6.2 µM

COc1ccc(/C=C\c2cc(OC)c(OC)c(OC)c2)cc1OP(=O)(O)O
Activity [10]: Active

Cc1nccc2c3ccccc3n(CCCCOc3ccc4c5ccnc(C)c5n(CCCc5ccccc5)c4c3)c12.Cl
IC50 [1]: 9.1 µM | IC50 [2]: 4 µM | IC50 [3]: 7.4 µM | IC50 [4]: 8.4 µM | IC50 [5]: 14.1 µM | IC50 [6]: 9.9 µM | IC50 [7]: 13.1 µM | IC50 [8]: 9.9 µM | IC50 [9]: 4.4 µM | LD50 at 14 days [11]: 150 mg/kg | Activity [12]: Non-Toxic | Activity [13]: Non-Toxic | Activity [14]: Non-Toxic | Activity [15]: Non-Toxic | Activity [16]: Toxic | Activity [17]: Non-Toxic | Activity [18]: Non-Toxic | Activity [19]: Non-Toxic | inhibition in vivo at 30 mg/kg [20]: 36.7%

CCCCn1c2cc(OCCCCn3c4ccccc4c4ccncc43)ccc2c2ccnc(C)c21
IC50 [1]: 29.5 µM | IC50 [2]: 28.8 µM | IC50 [3]: 41.5 µM | IC50 [4]: 72.4 µM | IC50 [5]: 21.8 µM | IC50 [6]: 22.9 µM | IC50 [7]: 17.3 µM | IC50 [8]: 21.8 µM | IC50 [9]: 38 µM

CCCCn1c2cc(OCCCCCn3c4ccccc4c4ccncc43)ccc2c2ccnc(C)c21
IC50 [1]: 65.1 µM | IC50 [2]: 16.7 µM | IC50 [3]: > 100 µM | IC50 [4]: > 100 µM | IC50 [5]: 32.6 µM | IC50 [6]: 31.1 µM | IC50 [7]: 65.1 µM | IC50 [8]: > 100 µM | IC50 [9]: > 100 µM

CCCCn1c2cc(OCCCCCn3c4ccccc4c4ccnc(C)c43)ccc2c2ccnc(C)c21
IC50 [1]: > 100 µM | IC50 [2]: > 100 µM | IC50 [3]: > 100 µM | IC50 [4]: 50.8 µM | IC50 [5]: 10.1 µM | IC50 [6]: 11.6 µM | IC50 [7]: 14.3 µM | IC50 [8]: > 100 µM | IC50 [9]: 12.4 µM

COc1cc(-c2nccc3c4ccccc4n(CCCCOc4ccc5c6ccnc(C)c6n(CCCc6ccccc6)c5c4)c23)cc(OC)c1OC
IC50 [1]: 24.9 µM | IC50 [2]: 11.7 µM | IC50 [3]: 18.2 µM | IC50 [4]: 7.1 µM | IC50 [5]: 3.9 µM | IC50 [6]: 14.1 µM | IC50 [7]: 10.3 µM | IC50 [8]: 9.7 µM | IC50 [9]: 8.7 µM

CCn1c2cc(OCCCCCn3c4ccccc4c4ccnc(C)c43)ccc2c2ccnc(C)c21
IC50 [1]: 112 µM | IC50 [2]: 56.3 µM | IC50 [3]: 35.4 µM | IC50 [4]: 31.5 µM | IC50 [5]: 14.9 µM | IC50 [6]: 70.6 µM | IC50 [7]: 30.8 µM | IC50 [8]: 46.6 µM | IC50 [9]: > 100 µM

Cc1nccc2c3ccc(OCCCCn4c5ccccc5c5ccnc(-c6cccnc6)c54)cc3n(CCCc3ccccc3)c12
IC50 [1]: 10.7 µM | IC50 [2]: 29.8 µM | IC50 [3]: 4.2 µM | IC50 [4]: 18.9 µM | IC50 [5]: 11.2 µM | IC50 [6]: 7.2 µM | IC50 [7]: 22.9 µM | IC50 [8]: 12.9 µM | IC50 [9]: 9.4 µM

CCn1c2cc(OCCCCn3c4ccccc4c4ccncc43)ccc2c2ccnc(C)c21
IC50 [1]: > 100 µM | IC50 [2]: 19.4 µM | IC50 [3]: 41.5 µM | IC50 [4]: 30.7 µM | IC50 [5]: 37 µM | IC50 [6]: 27.4 µM | IC50 [7]: 19.8 µM | IC50 [8]: 37 µM | IC50 [9]: 16.5 µM

Cc1nccc2c3ccc(OCCCCn4c5ccccc5c5ccnc(C(C)C)c54)cc3n(CCCc3ccccc3)c12
IC50 [1]: 46.2 µM | IC50 [2]: 14.4 µM | IC50 [3]: 37.8 µM | IC50 [4]: 23.8 µM | IC50 [5]: 12.1 µM | IC50 [6]: 18.5 µM | IC50 [7]: 28.1 µM | IC50 [8]: 16.2 µM | IC50 [9]: 10.8 µM

CCn1c2cc(OCCCCCCn3c4ccccc4c4ccnc(C)c43)ccc2c2ccnc(C)c21
IC50 [1]: 74.6 µM | IC50 [2]: 75.2 µM | IC50 [3]: 44.7 µM | IC50 [4]: 74.6 µM | IC50 [5]: 36.2 µM | IC50 [6]: 75.2 µM | IC50 [7]: 11.2 µM | IC50 [8]: 61.4 µM | IC50 [9]: 51.1 µM

Cc1nccc2c3ccc(OCCCCCCn4c5ccccc5c5ccncc54)cc3n(CCCc3ccccc3)c12
IC50 [1]: 12.1 µM | IC50 [2]: 8.5 µM | IC50 [3]: 11.2 µM | IC50 [4]: 37.1 µM | IC50 [5]: 16.2 µM | IC50 [6]: 13.1 µM | IC50 [7]: 76.4 µM | IC50 [8]: 12.6 µM | IC50 [9]: 28.2 µM

CCCCn1c2cc(OCCCCCCn3c4ccccc4c4ccncc43)ccc2c2ccnc(C)c21
IC50 [1]: 51.7 µM | IC50 [2]: > 100 µM | IC50 [3]: > 100 µM | IC50 [4]: 78.3 µM | IC50 [5]: > 100 µM | IC50 [6]: > 100 µM | IC50 [7]: > 100 µM | IC50 [8]: > 100 µM | IC50 [9]: 46.1 µM
